For data set [1], the system named is Mus musculus. Briefly: BDF1 male mice were administered with 200 mg/kg orally and percent change in iron levels was determined in Feces. The format is functional. The settings on record: route oral. A digest of the protocol: (§1)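 Male BDF1 mice made iron-overloaded by transfusion of washed, heat-treated (50 °C, 30 min) canine red cells. Dosing began 2 days after the last transfusion, once daily for 7 days, in distilled water or 2% Polysorbate 80 suspension. Daily group urine was collected. Pooled feces were digested in 1 N HCl (90 °C, 30 min). Liver and spleen were homogenized in saline. Iron was measured by atomic absorption and expressed as % change vs transfused controls.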

The test system of data set [2] is Mus musculus. Briefly: BDF1 male mice were administered with 200 mg/kg orally and percent change in iron levels was determined in Liver. The format is functional. The settings on record: route oral. The procedure, abridged: as §1
Data set [3] has as its system Mus musculus. Briefly: BDF1 male mice were administered with 25 mg/kg orally and percent change in iron levels was determined in spleen. It counts as functional. As to conditions: dose 200 mg/kg; route intraperitoneal; in the assay text read “200 mg/kg intraperitoneally” for “25 mg/kg orally”.
In data set [4] the test system is Mus musculus. Briefly: BDF1 male mice were administered with 50 mg/kg orally and percent change in iron levels was determined in spleen. The settings on record: dose 375 mg/kg; route intraperitoneal; in the assay text read “375 mg/kg intraperitoneally” for “50 mg/kg orally”. It counts as functional.
The test system of data set [5] is Mus musculus. Briefly: BDF1 male mice were administered with 200 mg/kg orally and percent change in iron levels was determined in Urine. It counts as functional. The settings on record: route oral. A digest of the protocol:
as §1

For data set [6], the system named is Mus musculus. Briefly: BDF1 male mice were administered with 200 mg/kg orally and percent change in iron levels was determined in spleen. It counts as functional. As to conditions: route oral. A digest of the protocol: as §1
In data set [7] the test system is Mus musculus. Briefly: BDF1 male mice were administered with 100 mg/kg orally and percent change in iron levels was determined in spleen. As to conditions: dose 400 mg/kg; route oral; in the assay text read “400 mg/kg” for “100 mg/kg”. The format is functional. A digest of the protocol:
as §1

Data set [8] relates to Mus musculus. Briefly: BDF1 male mice were administered with the compound and number of survivors was determined out of 10 tested at a dose 200 mg/kg peroral. The format is functional. As to conditions: route oral. A digest of the protocol: (§2)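 Male BDF1 mice were iron-loaded by transfusion of canine red cells. The cells were heparinised, washed twice in isotonic saline and heated at 50 °C for 30 min. Dosing started two days after the last transfusion, once daily for 7 consecutive days. Compounds were given in distilled water or as a fine aqueous suspension with Polysorbate 80 (2% final). Toxic signs were recorded daily and survivors counted per group.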

The test system of data set [9] is Mus musculus. Briefly: BDF1 male mice were administered with the compound and number of survivors was determined out of 10 tested at a dose 400 mg/kg peroral. As to conditions: route oral. It counts as functional. The procedure, abridged:
as §2

The subject of data set [10] is Mus musculus. Briefly: BDF1 male mice were administered with the compound and number of survivors was determined out of 10 tested at a dose 375 mg/kg intraperitoneal.
A short description of data set [11]: Compound was evaluated for lethal dose after intraperitoneal administration using iron overload rat model. It counts as toxicity, organism-based. The settings on record: in vivo, ip.
The test system of data set [12] is Rattus norvegicus. Briefly: Percent change in iron levels was determined in feces using iron overload rat model where the route of administration is Intraperitoneal. The format is functional.
The subject of data set [13] is Rattus norvegicus. Briefly: Percent change in iron levels was determined in urine using iron overload rat model where the route of administration is Intraperitoneal. It counts as functional.
The test system of data set [14] is Rattus norvegicus. Briefly: Percent change in iron levels was determined in urine using iron overload rat model where the route of administration is Peroral. The format is functional.
Data set [15] concerns Mus musculus. Briefly: BDF1 male mice were administered with 300 mg/kg intraperitoneally and number of survivors was determined out of 10 tested. The format is functional. As to conditions: route intraperitoneal. A digest of the protocol:
as §2

Data set [16] is described as follows: Half life was determined titrimetrically at pH 10.5 in the absence of metal ironHalf life was determined Spectrophotometrically. The format is ADME.
Data set [17] is described as follows: Half life was determined titrimetrically at pH 10.5 in the presence of Fe(III)Half life was determined (measured in water). The settings on record: pH 7.5, in the assay text read “pH 7.5” for “pH 10.5”. It counts as ADME. A digest of the protocol: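 Metal and chelator were each 5 × 10⁻⁴ M. Constant pH was held with 0.05 M NaOH. Hydrolysis rate came from base consumption, with first-order kinetics.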

Data set [18] can be described thus: First order rate constant was determined titrimetrically at pH 10.5 in the absence of metal iron. It counts as ADME.
Data set [19] concerns Mus musculus. Briefly: BDF1 male mice were administered with 200 mg/kg orally and percent change in iron levels was determined in Spleen. It counts as functional. The settings on record: route oral. A digest of the protocol:
as §1

For data set [20], the system named is Mus musculus. Briefly: BDF1 male mice were administered with 25 mg/kg orally and percent change in iron levels was determined in Feces. The format is functional. The settings on record: route oral. A digest of the protocol:
(§3)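 Hypertransfused male BDF1 mice (canine red cells, washed and heated at 50 °C for 30 min) were dosed orally for 7 days with compound in distilled water or a fine suspension with Polysorbate 80 (2% final). Daily group urine and pooled feces (1 N HCl digest, 90 °C, 30 min, triplicate) were collected, and liver and spleen were homogenized. Iron was measured by atomic absorption and reported as % change vs transfused control.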

In data set [21] the test system is Mus musculus. Briefly: BDF1 male mice were administered with 25 mg/kg orally and percent change in iron levels was determined in Spleen. The format is functional. As to conditions: route oral. The procedure, abridged: as §3
Data set [22] relates to Mus musculus. Briefly: BDF1 male mice were administered with 25 mg/kg orally and percent change in iron levels was determined in Urine. The format is functional. As to conditions: route oral. The procedure, abridged: as §3
The subject of data set [23] is Mus musculus. Briefly: BDF1 male mice were administered with 50 mg/kg orally and percent change in iron levels was determined in Urine. The format is functional. As to conditions: route oral. The procedure, abridged:
as §3

The test system of data set [24] is Mus musculus. Briefly: BDF1 male mice were administered with 50 mg/kg orally and percent change in iron levels was determined in Feces. The format is functional. As to conditions: route oral. A digest of the protocol: as §3
In data set [25] the test system is Mus musculus. Briefly: BDF1 male mice were administered with 50 mg/kg orally and percent change in iron levels was determined in Liver. It counts as functional. As to conditions: route oral. The procedure, abridged:
as §3

For data set [26], the system named is Mus musculus. Briefly: BDF1 male mice were administered with 50 mg/kg orally and percent change in iron levels was determined in Spleen. As to conditions: route oral. The format is functional. The procedure, abridged:
as §3

Data set [27] deals with Mus musculus. Briefly: BDF1 male mice were administered with 100 mg/kg orally and percent change in iron levels was determined in Feces. The format is functional. The settings on record: route oral. A digest of the protocol: as §1
For data set [28], the system named is Mus musculus. Briefly: BDF1 male mice were administered with 100 mg/kg orally and percent change in iron levels was determined in Liver. The format is functional. As to conditions: route oral. The procedure, abridged:
as §1

The subject of data set [29] is Mus musculus. Briefly: BDF1 male mice were administered with 100 mg/kg orally and percent change in iron levels was determined in Spleen. It counts as functional. The settings on record: route oral. A digest of the protocol: as §1
Data set [30] deals with Mus musculus. Briefly: BDF1 male mice were administered with 100 mg/kg orally and percent change in iron levels was determined in Urine. It counts as functional. As to conditions: route oral. A digest of the protocol: as §1
The subject of data set [31] is Mus musculus. Briefly: BDF1 male mice were administered with the compound orally and number of survivors at a dose 25 mg/kg peroral was determined out of 10 tested. The format is functional. The settings on record: route oral. A digest of the protocol: as §2
The subject of data set [32] is Mus musculus. Briefly: BDF1 male mice were administered with the compound orally and number of survivors was determined out of 10 tested at a dose 100 mg/kg peroral. The format is functional. As to conditions: route oral. The procedure, abridged:
as §2

Data set [33] deals with Mus musculus. Briefly: BDF1 male mice were administered with the compound orally and number of survivors was determined out of 10 tested at a dose 200 mg/kg peroral. As to conditions: route oral. The format is functional. The procedure, abridged: as §2
The subject of data set [34] is Mus musculus. Briefly: BDF1 male mice were administered with the compound orally and number of survivors was determined out of 10 tested at a dose 50 mg/kg peroral. The format is functional. The settings on record: route oral. The procedure, abridged:
as §2

Data set [35] deals with Rattus norvegicus. Briefly: Percent change in iron levels was determined in feces using iron overload rat model where the route of administration is Peroral. The format is functional.
In data set [36] the test system is Mus musculus. Briefly: BDF1 male mice were administered with 25 mg/kg orally and percent change in iron levels was determined in Liver. It counts as functional. The settings on record: route oral. A digest of the protocol:
as §3

Data set [37] in a line: First order rate constant was determined titrimetrically at pH 7.5 in the presence of Co(II).
The nature of data set [38]: First order rate constant was determined titrimetrically at pH 7.5 in the presence of Cu(II).
The nature of data set [39]: First order rate constant was determined titrimetrically at pH 7.5 in the presence of Zn(II).
A short description of data set [40]: Half life was determined titrimetrically at pH 7.5 in the presence of Cu(II) Half life was determined.
Data set [41] is described as follows: Half life was determined titrimetrically at pH 7.5 in the presence of Fe(III)Half life was determined.
A short description of data set [42]: Half life was determined titrimetrically at pH 7.5 in the presence of Co(II)Half life was determined (measured in water).
Data set [43] in a line: Half life was determined titrimetrically at pH 7.5 in the presence of Zn(II)Half life was determined (measured in water).

Each structure is given as a SMILES string. “And” between values parts separate entries of the source, which are not always exact repeats. Equal entries are not always repeated. Where only a bound is given, the exact number is not on record here.

With `COC(=O)CN(CCN(CC(=O)OC)Cc1ccccc1OC(C)=O)Cc1ccccc1OC(C)=O` [DIMETHYL ESTER], the Iron change in the data set on Mus musculus [1] is -41%; with Mus musculus [2], -40%; in the data set on Mus musculus [3], -22%; with Mus musculus [4] it was -5%; in the data set with Mus musculus [5] it was 138%; in the data set on Mus musculus [6] it was -13%. In addition, in the data set on Mus musculus [7], the Iron change was -46%. Besides, the figures for the No. of survivors in the data set with Mus musculus [8], in the data set with Mus musculus [9] and in the data set on Mus musculus [10] were 10, 6 and 10, respectively.

The LD50 is the dose expected to kill half of the subjects tested. In the case of `O=C(O)C(NCCNC(C(=O)O)c1ccccc1O)c1ccccc1O` (stereo not given), in [11], the LD50 turned out to be 175 mg/kg. Also, the Iron change is 111% with Rattus norvegicus [12]; 484% in the data set on Rattus norvegicus [13]; 19% and 31% in the data set on Rattus norvegicus [14].

`COC(=O)CN(Cc1ccccc1O)CC1CN(Cc2ccccc2O)CC(=O)O1` (stereo not given) gave a No. of survivors with Mus musculus [15] of 10.

The half-life is the time needed for the level to fall by half in the phase considered. Take `COC(=O)CN(CCN(CC(=O)OC)Cc1ccccc1O)Cc1ccccc1O`: the half-life in data set [16] was 3.57 h; in [17], 5.4 min; in [40], 2.25 h; in data set [41], 0.328 h; in data set [42] it was 2.72 h; in [43], 0.318 h. The “10E2 k1” value came out at 0.325 min⁻¹ in [18], 0.436 min⁻¹ in data set [37], 0.513 min⁻¹ in [38] and 3.66 min⁻¹ in [39]. Further, the Iron change is -29% in the data set on Mus musculus [19]; -71% in the data set on Mus musculus [1]; -53% in the data set with Mus musculus [2]; -10% in the data set with Mus musculus [20]; -7% in the data set on Mus musculus [21]; 30% with Mus musculus [22]. Besides, the Iron change was 49% with Mus musculus [23]; 127% in the data set on Mus musculus [5]; 8% in the data set with Mus musculus [24]; -27% in the data set on Mus musculus [25]; -12% with Mus musculus [26]; -2% in the data set on Mus musculus [27]. In addition, the Iron change in the data set on Mus musculus [28] is -42%; in the data set on Mus musculus [29], -12%; with Mus musculus [30], 34%; in the data set with Rattus norvegicus [12], 390%; in the data set on Rattus norvegicus [35], 369%; with Rattus norvegicus [13], 694%. Also, the Iron change with Rattus norvegicus [14] was 588%; in the data set on Mus musculus [36] it was -20%. Also, the No. of survivors in the data set on Mus musculus [31], in the data set on Mus musculus [32], in the data set on Mus musculus [33] and with Mus musculus [34] was 10 in each case. For the same compound, in [11], the LD50 is ≥ 800 mg/kg.
